Calls of active or inactive are those of the source. The calls are words filed in the database; no cut-off is given here.
How the values were obtained:
[1] = molecular target: T1, PXR (NR1I2) ligand binding domain (Homo sapiens, UniProt O75469); assay: Inhibition of BODIPY FL vindoline binding to recombinant human GST-tagged PXR LBD (111 to 434 residues) expressed in baculovirus infected insect cells at 10 uM incubated for 1 mins under shaking condition followed by 60 mins under dark condition by TR-FRET assay relative to control; conditions: probe BODIPY FL vindoline, time 61 min
T1 sequence (O75469 whole entry): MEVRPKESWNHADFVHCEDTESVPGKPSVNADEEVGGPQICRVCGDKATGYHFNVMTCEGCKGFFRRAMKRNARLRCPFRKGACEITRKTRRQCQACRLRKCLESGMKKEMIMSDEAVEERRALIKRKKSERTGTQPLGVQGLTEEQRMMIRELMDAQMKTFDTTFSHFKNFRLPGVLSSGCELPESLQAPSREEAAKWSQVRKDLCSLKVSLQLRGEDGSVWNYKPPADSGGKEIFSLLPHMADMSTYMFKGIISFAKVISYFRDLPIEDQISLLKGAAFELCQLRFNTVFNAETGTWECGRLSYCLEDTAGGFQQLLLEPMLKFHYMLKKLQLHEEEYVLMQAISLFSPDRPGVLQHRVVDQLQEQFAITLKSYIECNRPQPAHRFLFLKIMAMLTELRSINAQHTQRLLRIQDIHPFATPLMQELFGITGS

PXR (NR1I2) = molecular target: T2, PXR (NR1I2) (Homo sapiens, UniProt O75469); assay: Inverse agonist activity at human PXR in human HepG2 cells co-expressing luciferase gene under control of CYP3A4 promoter assessed as inhibition in receptor basal activity at 10 uM incubated for 24 hrs by luminescence based analysis relative to control; assay type: cell-based
T2 sequence (O75469 whole entry): T1 sequence (O75469 whole entry)

[2] = molecular target: T3, Nuclear receptor subfamily 1 group I member 2 (Homo sapiens, UniProt O75469); assay: Agonist activity at human PXR in human HepG2 cells co-expressing luciferase gene under control of CYP3A4 promoter assessed as transcriptional activation at 30 uM incubated for 24 hrs by luminescence based analysis; assay type: cell-based; conditions: hepg2, 24 h
T3 sequence (O75469 whole entry): T1 sequence (O75469 whole entry)

[3] = molecular target: T4, Nuclear receptor subfamily 1 group I member 2 (Mus musculus, UniProt O54915); assay: Effect on mouse PXR activity by luciferase reporter assay
T4 sequence (O54915 whole entry): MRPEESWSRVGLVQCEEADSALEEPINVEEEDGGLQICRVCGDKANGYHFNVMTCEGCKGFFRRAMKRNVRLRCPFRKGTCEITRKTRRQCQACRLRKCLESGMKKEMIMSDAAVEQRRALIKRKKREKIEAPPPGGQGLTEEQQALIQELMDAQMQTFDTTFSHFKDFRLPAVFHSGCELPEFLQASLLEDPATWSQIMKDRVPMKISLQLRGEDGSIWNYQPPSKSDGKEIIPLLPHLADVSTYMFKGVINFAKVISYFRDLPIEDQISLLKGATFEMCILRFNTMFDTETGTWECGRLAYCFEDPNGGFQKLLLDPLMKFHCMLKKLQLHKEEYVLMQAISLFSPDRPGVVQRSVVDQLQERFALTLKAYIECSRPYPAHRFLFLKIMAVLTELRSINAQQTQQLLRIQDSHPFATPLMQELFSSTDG
Method in brief: (§1)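 Run in agonistic mode (compound alone) or antagonistic mode (compound plus an agonist). Each concentration tested in quadruplicate, at least three times. % activation or % inhibition plotted against concentration, with EC50 or IC50 derived from a sigmoidal dose–response fit.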

HepG2 [4] = assay: Effect on CAR activity in human HepG2 cells co-expressing luciferase gene under control of CYP3A4 promoter by luciferase reporter assay; assay type: cell-based
[5] = molecular target: T5, Bile acid receptor (Homo sapiens) (UniProt Q96RI1); assay: Effect on FXR activity in GeneBLAzer FXR-UAS-bla HEK 293T cells by fluorescence based analysis; assay type: cell-based; method in brief: as §1
T5 sequence (whole entry): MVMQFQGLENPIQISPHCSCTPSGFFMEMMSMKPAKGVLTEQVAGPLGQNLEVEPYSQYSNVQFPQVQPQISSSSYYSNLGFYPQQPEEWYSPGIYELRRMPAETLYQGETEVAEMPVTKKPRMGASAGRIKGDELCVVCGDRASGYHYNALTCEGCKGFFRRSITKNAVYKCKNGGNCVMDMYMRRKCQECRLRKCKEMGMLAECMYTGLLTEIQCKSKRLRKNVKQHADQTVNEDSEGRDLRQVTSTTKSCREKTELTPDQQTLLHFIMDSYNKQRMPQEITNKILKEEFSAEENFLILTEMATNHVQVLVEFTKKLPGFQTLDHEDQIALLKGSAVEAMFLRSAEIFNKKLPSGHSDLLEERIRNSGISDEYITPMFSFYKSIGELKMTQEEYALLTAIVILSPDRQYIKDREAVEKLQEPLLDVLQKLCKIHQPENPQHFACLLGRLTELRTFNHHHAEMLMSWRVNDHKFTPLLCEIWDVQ

[6] = molecular target: T6, Oxysterols receptor LXR-alpha (Homo sapiens) (UniProt Q13133); assay: Effect on LXRalpha activity in GeneBLAzer LXRalpha-UAS-bla HEK 293T cells by fluorescence based analysis; assay type: cell-based; method in brief: as §1
T6 sequence (whole entry): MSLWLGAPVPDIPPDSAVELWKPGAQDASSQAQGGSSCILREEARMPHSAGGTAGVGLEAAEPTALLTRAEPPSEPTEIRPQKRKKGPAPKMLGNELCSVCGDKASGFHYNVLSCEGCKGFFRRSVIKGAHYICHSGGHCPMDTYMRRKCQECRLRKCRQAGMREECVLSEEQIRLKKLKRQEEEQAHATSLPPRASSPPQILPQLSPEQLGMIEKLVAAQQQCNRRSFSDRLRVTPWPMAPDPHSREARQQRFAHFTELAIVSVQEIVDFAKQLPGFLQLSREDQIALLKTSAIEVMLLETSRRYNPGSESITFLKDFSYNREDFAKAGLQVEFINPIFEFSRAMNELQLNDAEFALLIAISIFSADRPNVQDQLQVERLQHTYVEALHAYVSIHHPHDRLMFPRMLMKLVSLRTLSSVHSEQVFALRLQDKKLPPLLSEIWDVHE

[7] = molecular target: T7, Vitamin D3 receptor (Homo sapiens) (UniProt P11473); assay: Effect on VDR activity in GeneBLAzer VDR-UAS-bla HEK 293T cells by fluorescence based analysis; assay type: cell-based; method in brief: as §1
T7 sequence (whole entry): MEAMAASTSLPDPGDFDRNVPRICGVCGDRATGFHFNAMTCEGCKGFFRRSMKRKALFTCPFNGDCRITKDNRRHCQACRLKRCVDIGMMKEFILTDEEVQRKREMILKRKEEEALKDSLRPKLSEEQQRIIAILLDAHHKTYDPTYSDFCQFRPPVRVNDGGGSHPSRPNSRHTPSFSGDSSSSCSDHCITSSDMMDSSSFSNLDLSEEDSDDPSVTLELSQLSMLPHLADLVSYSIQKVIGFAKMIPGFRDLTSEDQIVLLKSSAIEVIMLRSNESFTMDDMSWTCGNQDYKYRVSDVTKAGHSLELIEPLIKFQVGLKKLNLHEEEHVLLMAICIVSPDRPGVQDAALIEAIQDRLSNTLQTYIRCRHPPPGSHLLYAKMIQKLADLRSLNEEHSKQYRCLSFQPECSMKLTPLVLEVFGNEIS

HEK-293T = assay: Cytotoxicity against HEK293T cells assessed as reduction in cell viability measured after 24 to 72 hrs by celltiter-glo luminescent cell viability assay; assay type: toxicity, cell-based; conditions: human, time 24-72 hrs
Method in brief: (§2)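 Cells seeded at 2,500 per well for 1-day or 5,000 per well for 3-day exposure. Viability read by CellTiter-Glo luminescence. Staurosporine (56 μM) set as 100% cytotoxicity. Each concentration run in quadruplicate, at least three times. % cytotoxicity plotted and fitted to a sigmoidal dose–response curve. Means and SDs from three independent experiments.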

HepG2 [8] = assay: Cytotoxicity against human HepG2 cells assessed as reduction in cell viability measured after 24 to 72 hrs by celltiter-glo luminescent cell viability assay; assay type: toxicity, cell-based; conditions: time 24-72 hrs; method in brief: as §2
[9] = Cytotoxicity against […] Hepa1-6 cells assessed as reduction in cell viability measured after 24 to 72 hrs by celltiter-glo luminescent cell viability assay; assay type: toxicity, cell-based; conditions: time 24-72 hrs; method in brief: as §2
HepaRG = assay: Cytotoxicity against human HepaRG cells assessed as reduction in cell viability measured after 24 to 72 hrs by celltiter-glo luminescent cell viability assay; assay type: toxicity, cell-based; conditions: time 24-72 hrs; method in brief: as §2

With `CCC[C@H](C)Oc1ccc(C(C)(C)C)cc1NC(=O)c1nnn(-c2cc(OC)ccc2OC)c1C` the inhibition at 1.017 h, 10 µM [1] was 87%, the inhibition at 24 h, 10 µM (PXR (NR1I2)) was 125% and the Activity [2] was “Not Active”. For the same compound, the Activity [3] was “Not Active”, the Activity (HepG2 [4]) was “inactive” and the Activity [5] was “inactive”. The Activity [6] was “inactive”, the Activity [7] was “inactive” and the Activity (HEK-293T) was “Non-Toxic”. The Activity (HepG2 [8]) was “Non-Toxic”, the Activity [9] was “Non-Toxic” and the Activity (HepaRG) was “Non-Toxic”.

Reference: ChEMBL document CHEMBL5236619, “Design and Optimization of 1H-1,2,3-Triazole-4-carboxamides as Novel, Potent, and Selective Inverse Agonists and Antagonists of PXR” (J Med Chem, 2022)
